Source: ChEMBL document CHEMBL1152418, “Synthesis, antiviral activity and molecular modeling of oxoquinoline derivatives” (Bioorg Med Chem, 2009)

Assays:
[1] = Selectivity index, ratio of CC50 for human PBMC cells to EC50 for HIV1; format: toxicity, cell-based; details: read-out: Ratio CC50/EC50
Summary of the method: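 Ratio of PBMC CC50 to anti-HIV-1 EC50. Both were measured in PHA-activated, IL-2-maintained PBMCs. For EC50, cells were infected with Ba-L isolate (R5-tropic, subtype B), plated at 2 × 10⁵ cells/well in triplicate and treated with various concentrations for 7 days at 37 °C, 5% CO2. Supernatant p24 was measured by capture ELISA against untreated infected cells. CC50 came from XTT viability.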

[2] = test system: Human immunodeficiency virus 1; test: Inhibition of HIV1 viral replication infected in human PBMC cells assessed as viral p24Ag concentration after 7 days postinfection by ELISA; format: functional, organism-based; details: Human immunodeficiency virus 1, PBMC, 168 h
Summary of the method: (§1)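 HIV-1 Ba-L (R5-tropic, subtype B) grown in PHA-activated donor PBMCs. PBMCs stimulated 2–3 days with 5 μg/mL PHA, then kept with 5 U/mL IL-2. Cells plated at 2 × 10⁵/well in triplicate with a range of compound concentrations. After 7 days at 37 °C, 5% CO₂, supernatant p24 measured by capture ELISA. EC₅₀ derived against untreated infected cells.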

[3] = Cytotoxicity against human PBMC by XTT assay; format: cell-based; details: PBMC (peripheral blood mononuclear cells)
Summary of the method: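 PBMCs held in RPMI 1640 with 10% heat-inactivated FBS, penicillin, streptomycin, 2 mM glutamine and 10 mM HEPES. Activated with 5 µg/mL PHA for 2–3 days, then kept with 5 U/mL IL-2. Cells exposed to a range of concentrations. Viability read by XTT, OD 450 nm 2 h after addition. CC50 is the concentration giving 50% viability loss versus untreated controls.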

[4] = test system: Human immunodeficiency virus 1; test: Inhibition of HIV1 viral replication infected in human PBMC cells assessed as viral p24Ag concentration after 7 days postinfection by ELISA relative to untreated control; format: functional; summary of the method: as §1

| Compound | selectivity ratio [1] | EC50 [2] | CC50 [3] | inhibition (INH) [4] |
| --- | --- | --- | --- | --- |
| CCOC(=O)c1cn(COCCO)c2ccc(F)cc2c1=O | 18 | 83.3 µM | 1500 µM | 30% |
| CCOC(=O)c1cn(COCCO)c2ccc(Cl)cc2c1=O | 36 | 50 µM | 1800 µM | 45% |
| O=C(NCc1ccccc1)c1cn(COCCO)c2ccc(Cl)cc2c1=O | 711 | 4.5 µM | 3200 µM | 98% |
| CCOC(=O)c1cn(Cc2ccccc2)c2ccc(Cl)cc2c1=O | 18 | 104 µM | 1840 µM | 24% |
| O=C(NCc1ccccc1)c1c[nH]c2ccc(Cl)cc2c1=O | 26 | 53 µM | 1400 µM | 47% |
| NNC(=O)c1cn(COCCO)c2ccc(Cl)cc2c1=O | 960 | 2.5 µM | 2400 µM | 99% |
| O=C(NCc1ccccc1)c1cn(COCCO)c2ccc(F)cc2c1=O | 1000 | 2.8 µM | 2800 µM | 90% |
| NNC(=O)c1c[nH]c2ccc(Cl)cc2c1=O | 14 | 86 µM | 1230 µM | 29% |
| O=C(O)c1cn([C@@H]2O[C@H](CO)[C@@H](O)[C@H]2O)c2ccc(Cl)cc2c1=O | 1130 | 1.5 µM | 1700 µM | 99% |
| NNC(=O)c1cn(COCCO)c2ccc(F)cc2c1=O | 275 | 3.3 µM | 909 µM | 96% |
| O=C(O)c1cn(Cc2ccccc2)c2ccc(Cl)cc2c1=O | 22 | 86 µM | 1890 µM | 29% |
| CCOC(=O)c1c[nH]c2ccc(Cl)cc2c1=O | 39 | 43 µM | 1660 µM | 58% |
| Cc1cn([C@H]2C[C@H](N=[N+]=[N-])[C@@H](CO)O2)c(=O)[nH]c1=O [ZIDOVUDINE] | 2520 | 0.05 µM | 126 µM | 94% |
